Compounds with a hit are over-represented: about 4.1% of the library has one in this group of screens.
KCNK3 block: human KCNK3 channel inhibition, primary screen | CHO-KCNK3 thallium flux, FluxOR fluorescence; hits give low values | 340,000 tested, 0.84% active | B-score at 10 µM;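 active = B-score under library mean minus 4 SD, starting fluorescence ratio at most library mean plus 5 SD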;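 also: more negative B-score means stronger inhibition of thallium flux through KCNK3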
KCNQ1 inh: human KCNQ1 channel inhibition; 310,000 tested, 1.3% active; AID 2642; B-score at 10 µM; P51787; CHO-K1 KCNQ1, FluxOR thallium flux fluorescence; hits give high values;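 active = compounds whose thallium flux B-score, printed positive for inhibition, exceeds three library SD while starting fluorescence stays within three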;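 also: channel opened by potassium depolarization with thallium stimulus after 20 min compound exposure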
KCC2 mod: modulators of human KCC2 chloride dependent transport; KCC2 cells, thallium flux FluoZin-2 fluorescence; B-score of Tl+ flux slope (higher = more flux/activation; lower = inhibition) at 10 µM; 190,000 tested, 2.2% active; AID 1456;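 active = thallium flux slope and its plate-corrected score both differing from the plate sample mean at a set confidence after two filtering rounds, in either direction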;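 also: slope of fluorescence scaled to starting intensity during 10 to 20 s after thallium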
KCNQ1 act: potentiates or activates the human KCNQ1 potassium channel; CHO-K1 KCNQ1, thallium flux FluxOR fluorescence; hits give high values; B-score at 10 µM; 310,000 tested, 0.35% active;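 active = fluorescence ratio B-score, a plate-corrected score, at least three library SD, with initial intensity B-score within 5 SD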
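Assay system: CHO-K1 cells stably expressing KCNQ1. Medium: assay buffer for compound exposure, DMSO matched across wells. Timing: 37 °C overnight plating, 90-min dark dye load, 20-min compound pretreatment. Signal: kinetic FluxOR fluorescence, 10 s baseline plus 110 s post-stimulus.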
KCNK9 inh: human KCNK9 channel inhibition | 310,000 tested, 1.2% active | HEK293 KCNK9, FluxOR thallium flux fluorescence; hits give low values | B-score at 10 µM | Q9NPC2 | AID 488922;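 active = ratio B-score over 3 SD below the library mean, with starting fluorescence within 5 SD of its mean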;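 also: negative B-score means less thallium flux so channel inhibition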
hERG protect: shields human hERG channel from block by proarrhythmic agents; activation (rescue from dofetilide block), less the hit threshold, % at 10 µM; CHO-hERG, FluxOR thallium flux, dofetilide IC70 present; 310,000 tested, 0.51% active; AID 1511; Q12809;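 active = activation above the mean of controls blocked by dofetilide plus 5 SD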;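 also: thallium influx through hERG after potassium depolarization seen as dye fluorescence rise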
Target sequence (Q12809 whole entry, looked up): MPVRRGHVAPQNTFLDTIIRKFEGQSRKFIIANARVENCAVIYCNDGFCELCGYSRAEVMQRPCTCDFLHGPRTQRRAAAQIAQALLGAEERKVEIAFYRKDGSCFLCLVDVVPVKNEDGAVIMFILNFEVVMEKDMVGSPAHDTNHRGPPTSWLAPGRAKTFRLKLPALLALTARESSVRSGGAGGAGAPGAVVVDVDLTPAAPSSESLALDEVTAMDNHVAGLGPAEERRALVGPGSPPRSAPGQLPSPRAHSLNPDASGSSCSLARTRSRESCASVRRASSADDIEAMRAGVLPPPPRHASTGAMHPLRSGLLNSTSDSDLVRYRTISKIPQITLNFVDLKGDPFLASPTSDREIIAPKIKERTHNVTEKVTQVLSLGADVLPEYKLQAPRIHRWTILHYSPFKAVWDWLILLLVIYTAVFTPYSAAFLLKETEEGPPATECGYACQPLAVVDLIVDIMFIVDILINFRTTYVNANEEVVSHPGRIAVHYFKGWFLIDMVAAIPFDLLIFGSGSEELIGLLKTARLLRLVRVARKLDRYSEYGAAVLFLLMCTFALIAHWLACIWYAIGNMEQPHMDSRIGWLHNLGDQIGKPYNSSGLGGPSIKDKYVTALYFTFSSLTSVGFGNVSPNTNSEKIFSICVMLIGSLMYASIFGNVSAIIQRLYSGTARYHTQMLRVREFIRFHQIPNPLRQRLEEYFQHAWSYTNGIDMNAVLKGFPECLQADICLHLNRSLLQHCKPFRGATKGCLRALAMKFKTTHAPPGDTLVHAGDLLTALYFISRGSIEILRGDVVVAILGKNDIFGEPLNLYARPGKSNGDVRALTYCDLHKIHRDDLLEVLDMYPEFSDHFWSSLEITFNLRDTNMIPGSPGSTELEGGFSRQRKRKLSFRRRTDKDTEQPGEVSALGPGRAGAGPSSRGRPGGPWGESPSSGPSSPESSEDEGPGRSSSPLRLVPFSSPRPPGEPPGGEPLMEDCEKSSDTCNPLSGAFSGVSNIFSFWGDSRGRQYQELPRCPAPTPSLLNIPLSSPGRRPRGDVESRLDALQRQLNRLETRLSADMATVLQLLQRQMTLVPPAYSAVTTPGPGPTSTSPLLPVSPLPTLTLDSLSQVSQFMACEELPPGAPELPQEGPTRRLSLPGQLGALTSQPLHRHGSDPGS
KCC2 secondary: confirmation of human KCC2 transport modulators | HEK293-KCC2, thallium flux, FluoZin2 fluorescence; hits give high values | shares compounds with KCC2 mod | normalised thallium flux (F/F0 slope) at 10 µM | 3,700 tested, 15% active;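 active = thallium flux slope above the same plate's solvent-only control mean plus 3 SD; inconclusive = the two replicate wells disagree; inactive = no significant difference from solvent-only control wells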
KCC2 bumet counter: bumetanide-insensitive thallium flux in KCC2 cells with ouabain, counter-screen; shares compounds with KCC2 mod; normalized thallium flux at 10 µM; 3,700 tested, 49% active; HEK293-KCC2 + bumetanide/ouabain, thallium flux FluoZin2; hits give high values;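 active = thallium entry rate above the same plate's blocked-transporter control wells by more than 3 SD; inconclusive = the two repeat wells disagree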;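 also: raw slope of fluorescence over initial fluorescence between 10 and 20 s after thallium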
KCC2 sec2: KCC2 (human) modulation, second secondary assay | shares compounds with KCC2 mod | HEK293-KCC2, thallium flux FluoZin2 fluorescence; actives lie on both sides; F/F0 rise rate, 10–20 s post-thallium | normalized thallium flux at 10 µM | 3,700 tested, 23% active;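 active = thallium flux slope more than 3 SD above or below the plate's solvent-only control mean, mostly below; inconclusive = the two repeat wells disagreed; inactive = no significant shift from solvent-only controls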;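 also: raw slope with 0.1% DMSO as baseline and bumetanide as block control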
HEK293 Tl flux: acts in parental HEK cells, KCC2 counter-screen | shares compounds with KCC2 mod | HEK293 parental cells, thallium flux FluoZin2, ouabain; baseline-ratio fluorescence slope, 10–20 s after thallium | thallium flux rate (normalised fluorescence) at 10 µM | 3,700 tested, 46% active | AID 1716;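 active = thallium flux rate significantly above the same plate's solvent-only control wells, beyond their mean plus 3 SD; inconclusive = the two replicate wells gave conflicting results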
KCC2 retest ouab: confirmation of human KCC2 modulators with ouabain. shares compounds with KCC2 mod. HEK293-KCC2, thallium flux FluoZin2 fluorescence; bidirectional: low = inhibitor, high = activator. raw Tl+ flux slope (below DMSO = inhibition, above = activation) at 10 µM. 3,700 tested, 48% active. AID 1717;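 active = thallium flux slope beyond 3 SD from same-plate DMSO control mean in most replicates, usually higher, sometimes lower; inconclusive = repeat tests gave conflicting results; inactive = no significant difference from controls in most replicates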;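 also: slope of initial-normalized fluorescence between seconds 10 and 20 after thallium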
HEK counter2: counter-screen for KCC2 modulators: effect in parental HEK293 cells; thallium flux FluoZin-2 fluorescence slope; thallium flux slope at 10 µM; 3,700 tested, 33% active; shares compounds with KCC2 mod;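 active = thallium flux slope above the same plate's solvent-control mean plus 3 SD in both duplicate wells; inconclusive = duplicate wells that disagreed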;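 also: run without ouabain in cells lacking the KCC2 cotransporter; slope of fluorescence scaled to its starting value between 10 and 20 s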
An asterisk follows results filed as active; i = inactive; ? = inconclusive; nt = no result given.

SMILES	KCNK3 block	KCNQ1 inh	KCC2 mod	KCNQ1 act	KCNK9 inh	hERG protect	KCC2 secondary	KCC2 bumet counter	KCC2 sec2	HEK293 Tl flux	KCC2 retest ouab	HEK counter2
O=C(O)c1cc(-c2ccc(-c3ccc(F)cc3)o2)nc2ccccc12	i	i	nt	i	i	-2	nt	nt	nt	nt	nt	nt
CCCCOC(=O)CSc1nc(N)c(C#N)c(-c2ccc(OCC)cc2)c1C#N	i	i	-0.46	i	i	-4	nt	nt	nt	nt	nt	nt
COC(=O)C(NS(=O)(=O)c1ccc(C)cc1)c1ccccc1 (stereo not given)	i	i	-0.0077	i	i	-9	nt	nt	nt	nt	nt	nt
Cc1onc(-c2ccccc2)c1C(=O)NC(=S)Nc1sc2c(c1C#N)CCC(C)C2 (stereo not given)	i	i	21*	21*	i	15*	?	0.058*	?	0.024*	0.037*	0.025*
Cc1cc(NC(=O)C2CC(c3ccc(F)cc3)=NO2)n(-c2ccccc2)n1 (stereo not given)	i	i	nt	i	i	-1	nt	nt	nt	nt	nt	nt
O=[N+]([O-])c1ccccc1/C=C/C=N/n1c(-c2ccc(Cl)cc2)n[nH]c1=S	i	i	3.6*	i	i	-2	0.0075	0.0092*	0.033	0.01*	?	0.012*
CC(Cc1ccccc1)NC(=O)CC(c1ccccc1)c1ccccc1O (stereo not given)	i	i	nt	i	i	-4	nt	nt	nt	nt	nt	nt
CC(=O)c1cccc(S(=O)(=O)Nc2ccccc2N2CCOCC2)c1	i	nt	nt	nt	nt	nt	nt	nt	nt	nt	nt	nt
C/C(=N\NC(=O)CCC(=O)Nc1ccc(C)c(C)c1)C1CC1	i	i	nt	i	i	-11	nt	nt	nt	nt	nt	nt
CC(C)(C)OC(=O)N1CCC(C(=O)Nc2ccc(C(=O)NCc3ccccc3)cc2)CC1	i	nt	nt	nt	nt	nt	nt	nt	nt	nt	nt	nt
N#Cc1nc(Cc2cccc3ccccc23)oc1NCCCN1CCOCC1	i	i	-5.6*	i	i	-1	?	0.0054	0.03	0.0067	0.014*	0.011*
CCN(CC)C(=S)NC(=O)C12CC3CC(CC(C3)C1)C2	i	i	20*	i	i	-5	0.0059	0.055*	0.042*	0.028*	0.043*	0.034*
O=C(O)c1cccc(Nc2nc(Nc3ccccc3)nc(N3CCCC3)n2)c1	i	i	-3*	i	i	-4	0.0084	0.0057	0.029	?	0.029*	?
COc1cc(C(C)=O)ccc1OCC(=O)Nc1ccccc1N1CCCC1	i	i	nt	i	i	-22	nt	nt	nt	nt	nt	nt
COc1ccc(N(CC(=O)Nc2cccc(C)c2C)S(=O)(=O)c2c(C)n[nH]c2C)cc1	i	i	nt	i	i	-17	0.019	0.0051	0.024*	0.0075	0.015	0.01
CCOC(=O)CNC(=O)N1CCCC(Cc2ccccc2)(C(=O)OCC)C1 (stereo not given)	i	i	nt	i	i	-3	nt	nt	nt	nt	nt	nt
Cc1cccc(Cc2cnc(N3C(=N)SC(c4ccccc4)C3=O)s2)c1 (stereo not given)	i	i	1.4	i	i	4	nt	nt	nt	nt	nt	nt
